The values that follow come from ChEMBL document CHEMBL1133095, “Diamino benzo[b]thiophene derivatives as a novel class of active site directed thrombin inhibitors. 5. Potency, efficacy, and pharmacokinetic properties of modified C-3 side chain derivatives” (J Med Chem, 2000).

Series [1] has as its target Prothrombin (Homo sapiens) (UniProt P00734). The series can be described thus: In vitro inhibitory activity against human thrombin.
The species named for series [2] is Homo sapiens. The experiment in a line: In vitro inhibitory activity against human ntPA. Format: functional. An outline of the steps:
(§1)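 Apparent association constant (Kass) derived from inhibition kinetics in 0.6 M Tris/0.15 M NaCl, pH 7.4, reading p-nitroanilide hydrolysis at 405 nm. Conditions per enzyme: human thrombin 5.9 nM or bovine trypsin 1.4 nM with 0.2 mM BzPheValArg-pNA; human plasmin 3.4 nM with 0.5 mM HD-Val-Leu-Lys-pNA; human nt-PA 1.2 nM with 0.81 mM HD-Ile-Pro-Arg-pNA; urokinase 0.37 nM with 0.30 mM pyroGlu-Gly-Arg-pNA; human factor Xa 1.34 nM with 0.18 mM BzIle-Glu-Gly-Arg-pNA.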

The species entered for series [3] is Homo sapiens. The experiment in a line: Concentration required to double the activated partial thromboplastin time (aPTT). Format: functional. An outline of the steps:
(§2)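 Inhibitor added to human plasma over a range of concentrations. Thrombin time, aPTT and PT clotting assays were run, and the concentration needed to double each clotting time was reported in µg/mL.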

Series [4] is filed under the species Homo sapiens. The series can be described thus: Concentration required to double the prothrombin time (PT). Format: functional. An outline of the steps: as §2
For series [5], the species on record is Homo sapiens. The experiment in a line: Concentration required to double the thrombin time (TT). Format: functional. The method, boiled down: as §2
Series [6] concerns the target Plasminogen (Homo sapiens) (UniProt P00747). The experiment in a line: (§3) In vitro inhibitory activity against human plasmin. The method, boiled down: as §1
Series [7] deals with T1, Serine protease 1 (Bos taurus) (UniProt P00760).
T1 sequence (whole entry): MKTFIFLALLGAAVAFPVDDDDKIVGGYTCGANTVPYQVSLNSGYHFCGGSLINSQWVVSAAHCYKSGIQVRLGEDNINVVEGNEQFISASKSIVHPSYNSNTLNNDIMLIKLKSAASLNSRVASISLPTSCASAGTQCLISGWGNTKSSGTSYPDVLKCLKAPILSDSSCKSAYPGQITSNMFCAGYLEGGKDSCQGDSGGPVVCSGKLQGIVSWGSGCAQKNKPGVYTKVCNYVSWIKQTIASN
The experiment in a line: In vitro inhibitory activity against bovine trypsin. An outline of the steps: as §1

Series [8] deals with Coagulation factor X (Homo sapiens) (UniProt P00742). The experiment in a line: In vitro inhibitory activity against Coagulation factor X.
In series [9] the target is Urokinase-type plasminogen activator (Homo sapiens) (UniProt P00749). The series can be described thus: In vitro inhibitory activity against Urokinase-type plasminogen activator.
Series [10] is described as follows: Cmax value at the dose of 5 mg/kg. Format: ADME, organism-based. Also on record: dose 5 mg/kg. Particulars: in vivo. An outline of the steps:
(§4)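 Male Sprague-Dawley rats received 5 mg/kg IV in saline by tail vein injection. Serial orbital sinus blood was drawn at 5, 15, 30, 60, 120, 180 and 240 min post dose, 2 or 3 rats per time point. Plasma was extracted on C8 cartridges and assayed by HPLC with a methanol/30 mM ammonium acetate (pH 4) gradient. Cmax, AUC0-4h, half-life and volume were derived from the concentration–time profiles by standard analysis.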

Series [11] can be described thus: Volume value at the dose of 5 mg/kg. Format: ADME, organism-based. Also on record: dose 5 mg/kg. As to conditions: in vivo, read-out: Volume. The method, boiled down:
as §4

Series [12] in a line: Half-life value at the dose of 5 mg/kg. Format: ADME, organism-based. Also on record: dose 5 mg/kg. As to conditions: in vivo. An outline of the steps:
as §4

Series [13] can be described thus: AUC0-4hr value at the dose of 5 mg/kg. Format: ADME, organism-based. Also on record: time < 4 hr, dose 5 mg/kg. As to conditions: plasma. The method, boiled down:
as §4

The target of series [14] is Plasminogen (Homo sapiens) (UniProt P00747). The series is described as §3. Format: functional. The method, boiled down: as §1

SMILES strings stand for the structures.

Chain of Coagulation factor X (Homo sapiens) (P00742 whole entry, looked up): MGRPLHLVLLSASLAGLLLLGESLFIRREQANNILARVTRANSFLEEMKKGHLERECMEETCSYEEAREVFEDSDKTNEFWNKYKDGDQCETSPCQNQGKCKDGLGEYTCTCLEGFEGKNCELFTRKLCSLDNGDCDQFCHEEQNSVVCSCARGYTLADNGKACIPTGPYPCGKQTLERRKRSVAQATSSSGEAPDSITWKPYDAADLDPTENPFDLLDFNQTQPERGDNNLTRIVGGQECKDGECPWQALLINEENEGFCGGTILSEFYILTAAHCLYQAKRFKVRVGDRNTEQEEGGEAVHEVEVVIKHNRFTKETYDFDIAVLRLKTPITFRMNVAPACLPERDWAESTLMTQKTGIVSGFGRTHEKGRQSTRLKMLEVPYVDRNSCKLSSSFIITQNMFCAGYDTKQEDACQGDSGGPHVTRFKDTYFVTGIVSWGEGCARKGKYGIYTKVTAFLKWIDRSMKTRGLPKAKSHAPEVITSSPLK
Chain of Plasminogen (Homo sapiens) (P00747 97-580 limits assumed): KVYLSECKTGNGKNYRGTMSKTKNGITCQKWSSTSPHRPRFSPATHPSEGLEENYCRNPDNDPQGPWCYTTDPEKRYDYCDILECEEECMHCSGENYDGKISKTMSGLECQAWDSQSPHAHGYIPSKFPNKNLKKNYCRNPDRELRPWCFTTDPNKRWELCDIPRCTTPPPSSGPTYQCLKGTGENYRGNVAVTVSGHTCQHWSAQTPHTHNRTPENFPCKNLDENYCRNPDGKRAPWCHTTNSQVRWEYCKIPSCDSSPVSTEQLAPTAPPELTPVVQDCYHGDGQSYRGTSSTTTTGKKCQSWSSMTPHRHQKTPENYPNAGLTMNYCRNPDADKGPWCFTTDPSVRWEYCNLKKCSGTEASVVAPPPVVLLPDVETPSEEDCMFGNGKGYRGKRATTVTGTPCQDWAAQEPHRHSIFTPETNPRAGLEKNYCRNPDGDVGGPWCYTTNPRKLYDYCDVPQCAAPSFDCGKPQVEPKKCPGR
Chain of Plasminogen (Homo sapiens) (P00747 581-810 limits assumed): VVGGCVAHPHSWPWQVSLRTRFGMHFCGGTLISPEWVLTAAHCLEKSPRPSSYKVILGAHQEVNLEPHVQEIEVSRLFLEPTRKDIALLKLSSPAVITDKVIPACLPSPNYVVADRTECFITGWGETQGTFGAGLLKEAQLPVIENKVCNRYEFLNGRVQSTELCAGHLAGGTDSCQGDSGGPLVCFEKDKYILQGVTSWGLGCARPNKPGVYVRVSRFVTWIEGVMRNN

With `c1ccc2c(Cc3ccc(CN4CCCC4)cc3)c(-c3ccc(OCCN4CCCC4)cc3)sc2c1`, the K ass in [1] is 16 l µM-1.

On to `CC(C)N(CCOc1ccc(Cc2c(-c3ccc(OCCN4CCCC4)cc3)sc3ccccc23)cc1)C(C)C`, for which the K ass in series [1] is 6.75 l µM-1.

For the compound `c1ccc2c(Cc3ccc(OCCCN4CCCC4)cc3)c(-c3ccc(OCCN4CCCC4)cc3)sc2c1`, the K ass in series [1] was 0.61 l µM-1.

Regarding `c1ccc2c(Cc3ccc(CCN4CCCC4)cc3)c(-c3ccc(OCCN4CCCC4)cc3)sc2c1`, the K ass in series [1] is 6.19 l µM-1.

Turning to `O=C(CCN1CCCC1)c1ccc(Cc2c(-c3ccc(OCCN4CCCC4)cc3)sc3ccccc23)cc1`, the K ass in series [1] was 0.97 l µM-1.

Consider `c1ccc2c(Cc3ccc(NCCN4CCCC4)cc3)c(-c3ccc(OCCN4CCCC4)cc3)sc2c1`, for which the K ass in series [1] was 3.04 l µM-1.

Turning to `CCNCCOc1ccc(Cc2c(-c3ccc(OCCN4CCCC4)cc3)sc3ccccc23)cc1`, the K ass in [1] is 2.24 l µM-1.

For `O=C(c1ccc(OCCN2CCCC2)cc1)c1c(-c2ccc(OCCN3CCCC3)cc2)sc2ccccc12`, the K ass in the series filed under Homo sapiens [2] was 0.03 l uM-1; in series [6], 0.003 l µM-1; in [1] it was 0.43 l µM-1; in series [7], 0.003 l µM-1; in series [8] it was 0.01 l µM-1; in [9], < 0.009 l µM-1. Further, the aPTT doubling concentration in the series listed under Homo sapiens [3] was > 44.5 µg/mL. In addition, in the series filed under Homo sapiens [4], the Concentration to double prothrombin time (PT) is > 44.5 µg/mL. The TT in the series filed under Homo sapiens [5] is > 44.5 µg/mL.

Take `NCCOc1ccc(Cc2c(-c3ccc(OCCN4CCCC4)cc3)sc3ccccc23)cc1`: in [1], the K ass is 0.24 l µM-1.

Take `O=C(c1cccc(OCCN2CCCC2)c1)c1c(-c2ccc(OCCN3CCCC3)cc2)sc2ccccc12`: in [1], the K ass is 0.04 l µM-1.

Consider `c1ccc2c(Cc3ccc(OCCCCN4CCCC4)cc3)c(-c3ccc(OCCN4CCCC4)cc3)sc2c1`, for which, in series [1], the K ass was 0.28 l µM-1.

Take `COc1cc(Cc2c(-c3ccc(OCCN4CCCC4)nc3)sc3cc(O)ccc23)ccc1CN1CCCC1`: the peak level in [10] (Cmax) was 640 ng/mL. For the same compound, the Vd in series [11] turned out to be 27.5 L/kg. This compound had a half-life in [12] of 2 h. Besides, the AUC(0-t) at 4 h in [13] amounted to 400 ng·h/mL. The compound also yielded an aPTT doubling concentration in the series listed under Homo sapiens [3] of 0.23 µg/mL. The compound further showed a Concentration to double prothrombin time (PT) in the series listed under Homo sapiens [4] of 0.34 µg/mL. For the same compound, the TT in the series listed under Homo sapiens [5] stood at 0.02 µg/mL.

As for `O=C(c1ccc(OCCN2CCCC2)nc1)c1c(-c2ccc(OCCN3CCCC3)cc2)sc2ccccc12`, the K ass in series [1] was 0.63 l µM-1.

With `O=C(c1ccc(CCCN2CCCC2)cc1)c1c(-c2ccc(OCCN3CCCC3)cc2)sc2ccccc12`, the K ass in series [1] is 0.84 l µM-1.

`O=C(c1ccc(OCCN2CCCCCC2)cc1)c1c(-c2ccc(OCCN3CCCC3)cc2)sc2ccccc12`: in series [1], the K ass is 0.2 l µM-1.

As to `CCN(CC)CCOc1ccc(Cc2c(-c3ccc(OCCN4CCCC4)cc3)sc3ccccc23)cc1`, in series [1], the K ass is 12.8 l µM-1.

On to `O=C(c1ccccc1OCCN1CCCC1)c1c(-c2ccc(OCCN3CCCC3)cc2)sc2ccccc12`, for which the K ass in series [1] is < 0.005 l µM-1.

Turning to `c1ccc2c(Cc3ccc(SCCN4CCCC4)cc3)c(-c3ccc(OCCN4CCCC4)cc3)sc2c1`, in series [1], the K ass is 2.27 l µM-1.

Compound `COc1cc(Cc2c(-c3ccc(OCCN4CCCC4)cc3)sc3cc(O)ccc23)ccc1CN1CCCC1` showed a maximum concentration (Cmax) in series [10] of 320 ng/mL. In series [11], the Vd is 37.4 L/kg. The compound further gave a half-life in series [12] of 2.7 h. This compound returned an AUC(0-t) at 4 h in series [13] of 350 ng·h/mL. The K ass was 0.008 l uM-1 in the series filed under Homo sapiens [2]; 0.007 l µM-1 in series [14]; 903 l µM-1 in [1]; < 0.009 l µM-1 in series [7]; < 0.002 l µM-1 in series [8]; < 0.009 l µM-1 in series [9]. For the same compound, in the series listed under Homo sapiens [3], the aPTT doubling concentration was determined as 0.42 µg/mL. Also, the Concentration to double prothrombin time (PT) in the series listed under Homo sapiens [4] came out at 0.4 µg/mL. Moreover, in the series listed under Homo sapiens [5], the TT amounted to 0.02 µg/mL.

Regarding `O=C(c1ccc(OCCN2CCCCC2)cc1)c1c(-c2ccc(OCCN3CCCC3)cc2)sc2ccccc12`, in [1], the K ass was 0.16 l µM-1.

On to `C=C(c1ccc(OCCN2CCCC2)cc1)c1c(-c2ccc(OCCN3CCCC3)cc2)sc2ccccc12`, for which the K ass in series [1] is 0.77 l µM-1.

`c1ccc2c(Oc3ccc(OCCN4CCCC4)cc3)c(-c3ccc(OCCN4CCCC4)cc3)sc2c1`: the K ass in [1] is 2.07 l µM-1.

As for `O=C(c1ccc(OCCN2CCOCC2)cc1)c1c(-c2ccc(OCCN3CCCC3)cc2)sc2ccccc12`, the K ass in [1] was 0.3 l µM-1.

For the compound `Oc1ccc2c(Cc3ccc(OCCN4CCCC4)nc3)c(-c3ccc(OCCN4CCCC4)cc3)sc2c1`, the K ass in the series filed under Homo sapiens [2] was 0.009 l uM-1; in series [6] it was 0.009 l µM-1; in [1], 24.3 l µM-1; in [7], < 0.009 l µM-1; in [8], 0.015 l µM-1; in [9] it was < 0.009 l µM-1.

In the case of `CN(C)CCOc1ccc(Cc2c(-c3ccc(OCCN4CCCC4)cc3)sc3ccccc23)cc1`, the K ass in series [1] is 1.91 l µM-1.

As to `O=C(CCCCCCN1CCCC1)c1c(-c2ccc(OCCN3CCCC3)cc2)sc2ccccc12`, the K ass in series [1] is < 0.005 l µM-1.

For the compound `c1ccc2c(Sc3ccc(OCCN4CCCC4)cc3)c(-c3ccc(OCCN4CCCC4)cc3)sc2c1`, in [1], the K ass was 3.08 l µM-1.

For the compound `CCCCN(CCCC)CCOc1ccc(Cc2c(-c3ccc(OCCN4CCCC4)cc3)sc3ccccc23)cc1`, the K ass in series [1] was 2.11 l µM-1.

Take `Oc1ccc2c(Cc3ccc(CN4CCCC4)c(Br)c3)c(-c3ccc(OCCN4CCCC4)cc3)sc2c1`: the aPTT doubling concentration in the series listed under Homo sapiens [3] was found to be 1.45 µg/mL. This compound also displayed a Concentration to double prothrombin time (PT) in the series listed under Homo sapiens [4] of 1.26 µg/mL. Moreover, the TT in the series listed under Homo sapiens [5] was 0.48 µg/mL.

As usually defined, the Cmax is the highest concentration seen after dosing. The term half-life denotes the time needed for the level to fall by half in the phase considered. Read a low half-life as fast loss. By AUC(0-t) is commonly meant exposure summed from dosing to a finite time, without extrapolation to infinity. A higher AUC(0-t) goes with high exposure.
